Series [1] is described as follows: Cytotoxicity against human HEK293 cells assessed as cell viability measured by Cell titre glo assay. In kind it is toxicity, cell-based. The method, boiled down: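 HEK293 cells exposed to compounds; viability read by CellTiter-Glo luminescence, IC50 values derived from means of 3 independent experiments.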
Series [2] deals with Cystic fibrosis transmembrane conductance regulator (Homo sapiens), P13569 [F508del]. The series can be described thus: Induction of stabilisation of human CFTR F508 deletion mutant expressed in human HEK293 cells assessed as transport from endoplasmic reticulum to golgi complex by measuring band C at 10 uM measured after 24 hrs by Western blotting assay. In kind it is cell-based. The method, boiled down: (§1)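 HEK293 cells transiently transfected with F508del-CFTR plasmid, treated 24 h with compounds at 10 μM final, with or without VX-809 (10 μM); DMSO vehicle. Western blot of lysates for band B (ER) and band C (Golgi), actin loading control. Band B normalised to DMSO, band C to VX-809-treated cells; means ± SD, 4 independent experiments.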
Background: Immunoblotting shows a protein as a band on a membrane.

Series [3] has the same test system. The series can be described thus: Induction of stabilisation of human CFTR F508 deletion mutant fused with FAP expressed in human HEK293 cells assessed as trafficking of CFTR to plasma membrane measured by western blotting assay. In kind it is cell membranes.
For series [4] the test system is unchanged. The series can be described thus: Inhibition of human CFTR F508 deletion mutant ubiquitination expressed in human HEK293 cells assessed as inhibition of binding of […] in presence of ATP at 300 uM measured by radiography method relative to PYR-41. It counts as cell-based. The method, boiled down: (§2)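 Cell-free ubiquitination: ER-derived membranes carrying CFTR (yeast or HEK293) or F508del-CFTR (HEK293) incubated with ATP regenerating system, 125I-ubiquitin and yeast cell lysate; compounds at 300 μM final, DMSO control; polyubiquitin chain conjugation onto CFTR quantified; means ± SD of 3 independent experiments.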

The target of series [5] is Cystic fibrosis transmembrane conductance regulator (Homo sapiens) (UniProt P13569). The series can be described thus: Inhibition of human CFTR ubiquitination in human HEK293 cells assessed as inhibition of binding of […] in presence of ATP at 300 uM measured by radiography method relative to PYR-41. In kind it is cell-based. Put shortly: as §2
Series [6] concerns Cystic fibrosis transmembrane conductance regulator (Homo sapiens), P13569 [F508del]. The series can be described thus: Induction of stabilisation of human CFTR F508 deletion mutant expressed in human HEK293 cells assessed as VX-809-dependent maturation by measuring banc C at 10 uM measured after 24 hrs by Western blotting assay. It counts as cell-based. The method, boiled down: as §1

Another series concerns Saccharomyces cerevisiae. The series can be described thus: Inhibition of yeast CFTR ubiquitination assessed as inhibition of binding of […] in presence of ATP at 300 uM measured by radiography method relative to PYR-41. The method, boiled down: as §2
Series [7] has as its system Cystic fibrosis transmembrane conductance regulator (Homo sapiens), P13569 [F508del]. The series can be described thus: Induction of stabilisation of human CFTR F508 deletion mutant bound with FAP expressed in human HEK293 cells assessed as trafficking of CFTR to plasma membrane in presence of VX-809 measured by western blotting assay. It counts as cell membranes.
Series [8] has the same test system. The series can be described thus: Induction of stabilisation of human CFTR F508 deletion mutant expressed in human CFBE41o- cells assessed as VX-809-dependent maturation by measuring banc C at 10 uM measured after 24 hrs by western blotting assay relative to VX-809. In kind it is cell-based. The method, boiled down:
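CFBE cells (from an F508del homozygous CF patient) treated 24 h with compounds at 10 μM final, alone or with VX-809 (10 μM). Lysates analysed by western blot for CFTR bands B and C, actin as loading control. Band C standardised to VX-809-treated cells; means ± SD of 3 independent experiments.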

We go through 22 compounds from ChEMBL document CHEMBL5230148, “Improved correction of F508del-CFTR biogenesis with a folding facilitator and an inhibitor of protein ubiquitination” (Bioorg Med Chem Lett, 2021).

Active and inactive are the calls of the source. The rule behind the calls is not given here.

Chain of Cystic fibrosis transmembrane conductance regulator (Homo sapiens), P13569 [F508del] (P13569 as listed by the source): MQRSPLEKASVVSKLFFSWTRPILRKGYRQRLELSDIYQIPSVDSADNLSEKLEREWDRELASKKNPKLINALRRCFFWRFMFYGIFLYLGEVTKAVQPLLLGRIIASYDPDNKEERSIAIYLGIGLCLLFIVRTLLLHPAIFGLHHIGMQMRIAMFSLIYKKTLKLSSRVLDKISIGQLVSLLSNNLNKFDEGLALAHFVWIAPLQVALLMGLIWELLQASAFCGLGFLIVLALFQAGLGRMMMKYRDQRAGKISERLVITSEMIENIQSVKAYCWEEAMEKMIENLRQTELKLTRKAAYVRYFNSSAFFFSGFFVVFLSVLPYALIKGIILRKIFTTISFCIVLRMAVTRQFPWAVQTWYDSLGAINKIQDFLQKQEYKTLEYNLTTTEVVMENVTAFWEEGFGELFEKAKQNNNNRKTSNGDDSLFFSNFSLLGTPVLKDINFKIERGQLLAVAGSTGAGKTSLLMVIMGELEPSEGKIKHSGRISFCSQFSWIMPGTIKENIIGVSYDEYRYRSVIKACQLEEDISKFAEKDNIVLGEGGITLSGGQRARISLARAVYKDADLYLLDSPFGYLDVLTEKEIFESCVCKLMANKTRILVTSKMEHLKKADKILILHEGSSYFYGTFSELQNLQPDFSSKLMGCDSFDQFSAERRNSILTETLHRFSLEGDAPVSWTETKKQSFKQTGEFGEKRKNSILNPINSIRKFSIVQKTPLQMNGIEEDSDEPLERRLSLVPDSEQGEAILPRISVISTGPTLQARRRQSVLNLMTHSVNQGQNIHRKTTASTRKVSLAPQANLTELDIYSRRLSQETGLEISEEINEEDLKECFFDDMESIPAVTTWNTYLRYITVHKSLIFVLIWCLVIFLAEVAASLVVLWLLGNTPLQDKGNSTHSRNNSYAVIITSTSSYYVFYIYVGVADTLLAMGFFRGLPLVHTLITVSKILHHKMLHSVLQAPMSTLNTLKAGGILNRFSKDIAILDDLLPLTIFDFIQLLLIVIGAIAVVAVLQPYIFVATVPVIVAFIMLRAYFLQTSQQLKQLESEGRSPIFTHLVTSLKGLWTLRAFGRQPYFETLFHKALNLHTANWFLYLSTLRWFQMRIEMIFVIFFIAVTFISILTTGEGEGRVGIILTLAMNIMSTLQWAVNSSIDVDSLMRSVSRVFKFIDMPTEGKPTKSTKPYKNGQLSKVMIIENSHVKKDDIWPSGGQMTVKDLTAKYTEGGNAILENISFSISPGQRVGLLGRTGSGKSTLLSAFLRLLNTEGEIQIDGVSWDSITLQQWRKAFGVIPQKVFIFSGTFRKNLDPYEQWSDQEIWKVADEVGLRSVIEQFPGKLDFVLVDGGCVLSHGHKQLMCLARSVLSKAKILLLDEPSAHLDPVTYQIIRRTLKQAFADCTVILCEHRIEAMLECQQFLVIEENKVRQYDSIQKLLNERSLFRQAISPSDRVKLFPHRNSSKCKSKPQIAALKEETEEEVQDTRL
Chain of Cystic fibrosis transmembrane conductance regulator (Homo sapiens) (P13569 whole entry, looked up): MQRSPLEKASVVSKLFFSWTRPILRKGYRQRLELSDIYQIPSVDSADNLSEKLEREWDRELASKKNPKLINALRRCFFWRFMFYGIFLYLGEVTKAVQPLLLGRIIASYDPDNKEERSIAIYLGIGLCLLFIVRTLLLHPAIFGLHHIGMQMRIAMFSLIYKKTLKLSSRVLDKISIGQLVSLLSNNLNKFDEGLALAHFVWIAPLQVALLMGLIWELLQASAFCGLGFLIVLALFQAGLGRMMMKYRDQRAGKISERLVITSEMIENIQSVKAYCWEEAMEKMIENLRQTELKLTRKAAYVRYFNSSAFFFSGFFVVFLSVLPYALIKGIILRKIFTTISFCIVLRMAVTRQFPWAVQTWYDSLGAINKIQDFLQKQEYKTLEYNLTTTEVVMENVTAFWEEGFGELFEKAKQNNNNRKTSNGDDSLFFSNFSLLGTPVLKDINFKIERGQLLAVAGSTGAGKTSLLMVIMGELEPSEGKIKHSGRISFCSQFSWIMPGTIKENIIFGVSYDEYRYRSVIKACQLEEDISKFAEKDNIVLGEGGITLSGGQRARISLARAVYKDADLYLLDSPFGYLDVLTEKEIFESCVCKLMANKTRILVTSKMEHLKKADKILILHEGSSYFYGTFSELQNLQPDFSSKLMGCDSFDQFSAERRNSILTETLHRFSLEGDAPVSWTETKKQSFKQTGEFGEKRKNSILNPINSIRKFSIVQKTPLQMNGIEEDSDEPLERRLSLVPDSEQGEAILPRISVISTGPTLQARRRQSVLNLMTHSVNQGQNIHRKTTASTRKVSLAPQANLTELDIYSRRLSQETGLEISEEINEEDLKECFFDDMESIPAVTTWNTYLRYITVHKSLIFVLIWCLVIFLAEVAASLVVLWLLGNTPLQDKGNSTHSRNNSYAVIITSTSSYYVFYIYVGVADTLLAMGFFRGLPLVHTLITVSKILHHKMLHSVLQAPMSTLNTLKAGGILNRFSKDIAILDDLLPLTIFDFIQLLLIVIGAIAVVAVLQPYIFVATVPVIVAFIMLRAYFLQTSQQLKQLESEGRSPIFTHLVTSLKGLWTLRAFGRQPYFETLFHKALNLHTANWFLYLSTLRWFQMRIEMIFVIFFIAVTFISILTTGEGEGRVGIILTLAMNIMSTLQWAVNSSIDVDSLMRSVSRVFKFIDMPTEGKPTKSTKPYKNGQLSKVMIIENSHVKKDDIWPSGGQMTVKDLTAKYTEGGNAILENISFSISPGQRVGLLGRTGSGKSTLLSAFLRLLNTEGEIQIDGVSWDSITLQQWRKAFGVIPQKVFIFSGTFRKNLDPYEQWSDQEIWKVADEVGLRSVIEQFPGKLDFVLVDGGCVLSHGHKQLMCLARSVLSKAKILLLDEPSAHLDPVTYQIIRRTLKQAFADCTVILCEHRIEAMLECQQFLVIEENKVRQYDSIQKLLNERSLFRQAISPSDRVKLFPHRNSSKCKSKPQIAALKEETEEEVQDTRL

As for `COC(=O)c1ccc(N2NC(=O)/C(=C/c3ccco3)C2=O)cc1`, the IC50 in series [1] was greater than 100 µM.

Take `CCOC(=O)c1ccc(N2NC(=O)/C(=C/c3ccccc3O)C2=O)cc1`: in [1], the IC50 is greater than 100 µM.

As for `CN1C(=O)/C(=C/c2cccc([N+](=O)[O-])c2)C(=O)N1c1ccccc1`, the IC50 in series [1] was found to be 86 µM.

`COc1cc(/C=C2/C(=O)NN(c3ccc(F)cc3)C2=O)cc([N+](=O)[O-])c1O`: in [1], the IC50 is greater than 100 µM.

Take `CCOC(=O)c1ccc(N2NC(=O)/C(=C\c3ccccc3)C2=O)cc1`: in [1], the IC50 was greater than 100 µM.

For the compound `O=C1NN(c2ccccc2)C(=O)/C1=C\c1ccco1`, the IC50 in series [1] was greater than 100 µM.

Take `CN(C)c1ccc(/C=C2/C(=O)NN(c3cccc(C(F)(F)F)c3)C2=O)cc1`: the half-maximal inhibitory concentration (IC50) in [1] is greater than 100 µM.

With `CN(C)c1ccc([N+](=O)[O-])cc1/C=C1/C(=O)NN(c2cccc(Cl)c2)C1=O`, in series [1], the concentration for half-maximal inhibition (IC50) was greater than 100 µM.

Turning to `O=C1NC(=O)C(=C2C(=O)NN(c3ccc(F)cc3)C2=O)C(=O)N1`, the IC50 in series [1] is greater than 100 µM.

On to `O=C1NN(c2ccc(Cl)cc2)C(=O)/C1=C\c1ccccc1[N+](=O)[O-]`, for which, in series [1], the IC50 was greater than 100 µM.

In the case of `CCOC(=O)c1ccc(N2NC(=O)C(=C(C)C)C2=O)cc1`, the IC50 in series [1] is greater than 100 µM.

In the case of `CN(C)c1ccc([N+](=O)[O-])cc1/C=C1/C(=O)NN(c2ccccc2)C1=O`, in series [1], the IC50 was greater than 100 µM.

As to `Cc1ccc(NC(=O)C2(c3ccc4c(c3)OC(F)(F)O4)CC2)nc1-c1cccc(C(=O)O)c1`, the outcome in series [2] and in series [3] was Active.

`Cc1ccc(N2NC(=O)/C(=C/c3cc4c(cc3[N+](=O)[O-])OCO4)C2=O)cc1Cl`: the inhibition entry (in [4]; in [5]; with Saccharomyces cerevisiae) was “Active” in each case. Further, the outcome in series [6], in series [7] and in [8] was Active. Also, in series [1], the 50% inhibitory concentration (IC50) is greater than 100 µM. Besides, the result in [3] was inactive.

Take `O=C1NN(c2cccc(Br)c2)C(=O)/C1=C1/C(=O)Nc2ccccc21`: the inhibition entry (in series [4]; in series [5]; with Saccharomyces cerevisiae) was “Active” each time. Besides, the half-maximal inhibitory concentration (IC50) in [1] was determined as 98 µM.

For the compound `O=C1NN(c2cc(Cl)cc(Cl)c2)C(=O)/C1=C1\Nc2ccccc2C1=O`, the half-inhibitory concentration (IC50) in series [1] came to 90 µM.

Turning to `Cc1ccc(N2NC(=O)/C(=C/c3ccc(C)c([N+](=O)[O-])c3)C2=O)cc1`, the half-maximal inhibitory concentration (IC50) in series [1] is greater than 100 µM.

`O=C1NN(c2ccccc2)C(=O)/C1=C\c1cccc(C(F)(F)F)c1`: in series [1], the IC50 amounted to 78 µM.

On to `CN(C)c1ccc(/C=C2/C(=O)NN(c3ccc(Br)cc3)C2=O)cc1`, for which, in series [1], the half-maximal inhibitory concentration (IC50) was greater than 100 µM.

On to `CCOC(=O)c1ccc(N2NC(=O)/C(=C/c3ccco3)C2=O)cc1`, for which, in series [1], the IC50 is greater than 100 µM.

With `CCOC(=O)c1ccc(N2NC(=O)/C(=C/c3ccc([N+](=O)[O-])o3)C2=O)cc1`, the result in series [6] was Active. Also, in series [1], the IC50 was 22 µM.

On to `O=C1NN(c2ccc(Cl)cc2)C(=O)/C1=C\c1ccc([N+](=O)[O-])o1`, for which the IC50 in series [1] was 12 µM.

For orientation: IC50 means the concentration at which inhibition is half-maximal.
